MBD2 DNA inh: MBD2-methylated oligo binding inhibition | Q9UBB5 | TR-FRET, MBD2 binding to methylated oligonucleotide | inhibition, % at 4.4 µM | 370,000 compounds, 0.31% hits | AID 686964; in the data active = inhibition above about 13%
UHRF1 MBD2 ctr: blocks human UHRF1 binding to methylated DNA; Q96T88; UHRF1 binding to methylated oligo, TR-FRET; inhibition, % at 4.4 µM; 370,000 compounds, 0.75% hits; AID 687016; in the data active = inhibition above about 21%;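 note: UHRF1 SRA domain binding a hemimethylated CpG hairpin DNA probe; 0% = median of test compound wells and 100% = reference inhibitor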
TDP2 inh: TDP2 (human) inhibition, absorbance primary screen; 370,000 compounds, 0.34% hits; recombinant TDP2, T5PNP hydrolysis, p-nitrophenol absorbance 415 nm; inhibition, % at 12.8 µM; O95551; AID 720702;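 active = inhibition above the mean of all tested compounds plus 3 SD, set per campaign, cut at about 25% in these data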;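 note: 0% = DMSO with enzyme and 100% = buffer with substrate but no TDP2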
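System: recombinant human TDP2 / Amount: 120 nM TDP2 per well / Also added: 5 mM T5PNP chromogenic substrate / Doses: 12.8 µM single point, 1% DMSO / Incubation: 2 h at 37 °C / Detection: p-Nitrophenol epi absorbance / Evaluation: % inhibition relative to enzyme-containing and enzyme-free wells / Repeats: singlicate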
LEDGF integ inh: blocks HIV-1 LEDGF/p75-dependent DNA integration. TR-FRET IN-LEDGF/p75 DNA integration, Eu/Cy5. inhibition, % at 3.7 µM. 370,000 compounds, 0.64% hits;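 active = inhibition above the screen-wide mean plus 3 SD, cut at about 13% in these data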;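 note: signal is the Cy5 over europium emission ratio at 671 and 618 nm; 0% = plate median of compound wells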
Rin1-Abl PPI inh: inhibitors of human Rin1-Abl protein interaction; 360,000 compounds, 0.4% hits; AID 588664; TR-FRET Rin1/Abl binding, biochemical; inhibition, % at 7.35 µM; P00519+Q13671; in the data active = inhibition above about 5%, passing the limit was not always enough
IN multimer up: HIV-1 integrase multimerization activation, counter-screen | shares compounds with LEDGF integ inh | TR-FRET HIV-1 integrase multimerization, biochemical | activation, % at 7.7 µM | 2,000 compounds, 17% hits | AID 1053131; in the data active = activation above about 8.9%
TRFRET interf: optically interferes with TR-FRET readout in LEDGF counter-screen; shares compounds with LEDGF integ inh; TR-FRET optical interference counterscreen, HIV-1 IN multimerization; 2,000 tested, under 10 active; inhibition, % at 7.7 µM; AID 1053135;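 active = inhibition above the mean over all tested compounds plus 3 SD, which no compound reached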;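 note: 0% = integrase with antibodies and DMSO and 100% = antibodies without integrase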
IN-LEDGF confirm: confirmation of HIV-1 LEDGF/p75-dependent integration inhibitors; shares compounds with LEDGF integ inh; TR-FRET LEDGF/p75-dependent HIV-1 integration, biochemical; inhibition, % at 3.7 µM; 2,000 compounds, 36% hits; AID 1053136; in the data active = inhibition above about 14%
* marks the source's active call; other numbers are inactive results; · = not tested or not shown. Sampled rows, rich in hits. Any-hit rate of the full collection: about 1.9%.

SMILES | MBD2 DNA inh | UHRF1 MBD2 ctr | TDP2 inh | LEDGF integ inh | Rin1-Abl PPI inh | IN multimer up | TRFRET interf | IN-LEDGF confirm
CC1=C(C(=O)N(C(C)C)C(C)C)CC(CC(=O)NCCCN(C)C)C(=O)N1CCCN1CCCC1=O (configuration not stated) | 3 | 0 | 4 | 1 | 1 | · | · | ·
COc1cc(C2OCC3C(c4ccc(OC5OC(CO)C(O)C(O)C5O)c(OC)c4)OCC23)ccc1O (configuration not stated) | -4 | -1 | -6 | 32* | 9 | 34* | -120 | 15*
COC(=O)C1=C(C)N(CCCC(=O)O)C(=O)NC1c1ccc([N+](=O)[O-])cc1 (configuration not stated) | -3 | 5 | 1 | -1 | 1 | · | · | ·
Cn1c(SCCc2ccc([N+](=O)[O-])cc2)nccc1=O | 3 | 2 | 2 | 60* | 0 | 0 | 0 | 0
CCn1cc(C(=O)N2CCN(c3ccc(F)cc3)CC2)c(=O)c2ccc(C)nc21 | 3 | 1 | 11 | -1 | · | · | · | ·
O=C(O)c1ccc(NC(=O)c2ccc3c(c2)C(=O)N(c2ccccc2)C3=O)cc1 | 4 | 2 | 0 | 0 | 1 | · | · | ·
C=CCn1c(NC(=O)c2ccccc2)nc2ccccc21 | 4 | 72* | 10 | 15* | 1 | -4 | 19 | 14*
O=C(OCc1cn(Cc2c(F)cccc2F)nn1)N1CCOCC1 | -2 | 2 | 1 | 0 | · | · | · | ·
Cn1c(=O)c2cc(S(=O)(=O)N3CCN(c4ccccc4Cl)CC3)ccc2n(C)c1=O | -3 | 0 | 8 | -2 | · | · | · | ·
Cc1cc(C=O)c(C)n1-c1ccc(Cl)c(C(=O)O)c1 | 3 | 47* | -11 | 21* | -3 | 0 | -1 | 21*
COc1ccc(/C=C/C(=O)N2CCCc3ccccc32)cc1 | 0 | -2 | -2 | 21* | 3 | 9.5* | -34 | 19*
O=C(COc1ccc(F)cc1)Nc1cc(S(=O)(=O)N2CCCCC2)ccc1N1CCCCC1 | 9 | 21 | 2 | 4 | 2 | · | · | ·
CC(C)CN1C(=O)[C@@]2(CC(=O)N(C)C2c2ccccc2)c2cc(-n3cc(CN(C)C)nn3)ccc21 (some centres not stated) | 2 | 8 | -4 | -2 | · | · | · | ·
O=C(CCN1C(=O)/C(=C/c2ccco2)SC1=S)Nc1ccc(C(=O)O)c(O)c1 | 21* | 62* | 21 | 54* | 7 | 12* | -59 | 40*
CC(C)[C@H](NC(=O)C1CC1)C(=O)N1CCC[C@H]1C(=O)NCCc1ccccc1Cl | -2 | 3 | -1 | -1 | · | · | · | ·
Cc1cccc(C)c1NC(=O)[C@@H]1CC(=O)O[C@@H]1c1ccccc1 | -3 | 0 | 2 | -3 | · | · | · | ·
COc1ccc(-n2c(SCC(=O)Nc3ccccc3)nc(O)cc2=O)cc1 | 6 | 0 | 0 | 53* | -4 | 0 | -1 | -3
CC1(N2CCOCC2)C(=O)c2ccccc2C1=O | -3 | 7 | 4 | 0 | 0 | · | · | ·
CC(=O)Nc1ccc(S(=O)(=O)Nc2nc3ccccc3nc2Nc2ccc(C(=O)O)c(O)c2)cc1 | 2 | 26* | 4 | 26* | 3 | 23* | -117 | 29*
CCCC[C@H]1C2CC(OC(=O)Nc3ccc(C)cc3)C(C2)[C@H]2CCCCN21 (some centres not stated) | -3 | 0 | -1 | 3 | · | · | · | ·
COc1ccc(CC(=O)O/N=C(\N)Cc2cccc3ccccc23)cc1 | 0 | -1 | 0 | 14* | -1 | -1 | 3 | -1
O=C1C=C(c2cccs2)C[C@H](c2ccccc2)[C@H]1n1nnc([N+](=O)[O-])n1 | -5 | -4 | 3 | 14* | 3 | 2 | -8 | 18*
C=CCN1[C@H](C#N)[C@@H](c2ccc(Br)cc2)[C@H]1CO | 2 | 0 | 9 | 1 | · | · | · | ·
COc1cc(C(C(=O)NCC2CCCO2)N(C(=O)Cn2nnc3ccccc32)c2ccc(OC)c(OC)c2)ccc1O (configuration not stated) | 9 | -1 | 9 | 42* | 1 | 1 | -5 | 3
CN1NC(=O)CC1c1ccccc1 (configuration not stated) | -6 | -1 | 6 | 0 | 1 | · | · | ·
SMILES | MBD2 DNA inh | UHRF1 MBD2 ctr | TDP2 inh | LEDGF integ inh | Rin1-Abl PPI inh | IN multimer up | TRFRET interf | IN-LEDGF confirm
CCOC(=O)c1sc2nc[nH]c(=O)c2c1C | -3 | -4 | 6 | 1 | -4 | · | · | ·
N#CCC(=O)Nc1ccc(C(=O)NCCC(c2ccccc2)c2ccccc2)cc1 | 1 | 0 | -2 | -2 | 3 | · | · | ·
COc1ccc(S[C@]2(C(=O)N3CCN(C(C)=O)CC3)CC(=O)N(C(=O)c3ccccc3)[C@@H]2c2ccc(OC)cc2)cc1 | 1 | 0 | -10 | -2 | · | · | · | ·
C=CCSc1nc2sc3c(c2c(=O)n1-c1ccc(C)cc1)CCN(C)C3 | 3 | 2 | 15 | 34* | -1 | -1 | 5 | -5
COCc1cc(N2CCNC[C@H]2C)ccc1N1CCS(=O)(=O)CC1 | 0 | 3 | 2 | 0 | · | · | · | ·
COCCN1C(=O)C2=C(C1=O)C1N(C)c3ccccc3[C@@]13C[C@@H](CO)N(C(=O)CCC(=O)OC)C3=N2 (some centres not stated) | -2 | 0 | 0 | -2 | · | · | · | ·
O=C(/C=C/c1ccco1)Nc1ccccc1C(=O)O | 4 | 24* | 0 | 17* | -1 | 1 | -3 | 33*
COc1c(-c2ccc(O)cc2)oc2cc(O)cc(O)c2c1=O | 11 | 28* | -9 | 15* | 11 | 9 | -43 | 45*
O=C(Nc1nccs1)Oc1ccccc1 | 3 | 1 | 3 | 16* | -4 | 1 | -4 | -10
CCC/C(C(=O)NCCO)=C1/c2ccccc2C(=O)N1c1ccccc1 | 4 | 4 | 9 | 18* | -1 | -3 | 11 | 3
COc1ccc(-n2c(Cn3c(=O)sc4ccccc43)nnc2SCC(=O)N2CCCC2)cc1 | 2 | -3 | -3 | 32* | -2 | 0 | 2 | -1
CCOC(=O)[C@]12CCCCC/C=C\1N(Cc1ccc(OC)cc1)C(=O)[C@H]2CC(=O)N1CCC(c2ccccc2)CC1 | -2 | 3 | -14 | 6 | · | · | · | ·
COC(=O)[C@@]12CCCCC=C1N(CCc1ccc(Cl)cc1)C(=O)[C@H]2CC(=O)NCC12CC3CC(CC(C3)C1)C2 | 0 | 2 | 1 | 0 | · | · | · | ·
Nc1cc(=O)[nH]c(SCC(=O)Nc2cccc([N+](=O)[O-])c2)n1 | 2 | 1 | 7 | 56* | -3 | 1 | -7 | 1
CCOC(=O)CC[C@@H]1CC[C@]2(CCCN(C(=O)c3ccco3)C2)O1 | -2 | 1 | -2 | -3 | · | · | · | ·

Assay outcomes (PubChem)
